Experimental data taken from ChEMBL document CHEMBL1134548, “Disabling erbB receptors with rationally designed exocyclic mimetics of antibodies: structure-function analysis” (J Med Chem, 2001).
Positions of bridges follow the written chain, without caps; N, C: chain ends. Residues, ends and D or L forms follow the SMILES beside them.

Tests used:
[1] = Solubility in the PBS buffer at 1 mg/mL; Limited solubility; assay type: physicochemical
[2] = Inhibition of T6-17 cell proliferation; assay type: functional, Mus musculus; parameters: concentration or dose not given beside the values
Procedure, shortened: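 T6-17 cells (NIH3T3 engineered to overexpress human HER2) seeded overnight at 1000/well in DMEM with 10% FBS, then cultured 48 h in fresh medium with peptide at 1 µg/mL. MTT (5 mg/mL in PBS) added, 2 h at 37 °C. SDS/DMF extraction buffer (pH 4.7) added, overnight at 37 °C, then OD 600 nm read. Each value is the mean of at least four samples.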

[3] = target: T1, Receptor tyrosine-protein kinase erbB-2 (Homo sapiens, UniProt P04626); test: Kinetic constant for peptide inhibitor binding to HER2 receptor
T1 sequence (P04626 whole entry, the tested form may be a part): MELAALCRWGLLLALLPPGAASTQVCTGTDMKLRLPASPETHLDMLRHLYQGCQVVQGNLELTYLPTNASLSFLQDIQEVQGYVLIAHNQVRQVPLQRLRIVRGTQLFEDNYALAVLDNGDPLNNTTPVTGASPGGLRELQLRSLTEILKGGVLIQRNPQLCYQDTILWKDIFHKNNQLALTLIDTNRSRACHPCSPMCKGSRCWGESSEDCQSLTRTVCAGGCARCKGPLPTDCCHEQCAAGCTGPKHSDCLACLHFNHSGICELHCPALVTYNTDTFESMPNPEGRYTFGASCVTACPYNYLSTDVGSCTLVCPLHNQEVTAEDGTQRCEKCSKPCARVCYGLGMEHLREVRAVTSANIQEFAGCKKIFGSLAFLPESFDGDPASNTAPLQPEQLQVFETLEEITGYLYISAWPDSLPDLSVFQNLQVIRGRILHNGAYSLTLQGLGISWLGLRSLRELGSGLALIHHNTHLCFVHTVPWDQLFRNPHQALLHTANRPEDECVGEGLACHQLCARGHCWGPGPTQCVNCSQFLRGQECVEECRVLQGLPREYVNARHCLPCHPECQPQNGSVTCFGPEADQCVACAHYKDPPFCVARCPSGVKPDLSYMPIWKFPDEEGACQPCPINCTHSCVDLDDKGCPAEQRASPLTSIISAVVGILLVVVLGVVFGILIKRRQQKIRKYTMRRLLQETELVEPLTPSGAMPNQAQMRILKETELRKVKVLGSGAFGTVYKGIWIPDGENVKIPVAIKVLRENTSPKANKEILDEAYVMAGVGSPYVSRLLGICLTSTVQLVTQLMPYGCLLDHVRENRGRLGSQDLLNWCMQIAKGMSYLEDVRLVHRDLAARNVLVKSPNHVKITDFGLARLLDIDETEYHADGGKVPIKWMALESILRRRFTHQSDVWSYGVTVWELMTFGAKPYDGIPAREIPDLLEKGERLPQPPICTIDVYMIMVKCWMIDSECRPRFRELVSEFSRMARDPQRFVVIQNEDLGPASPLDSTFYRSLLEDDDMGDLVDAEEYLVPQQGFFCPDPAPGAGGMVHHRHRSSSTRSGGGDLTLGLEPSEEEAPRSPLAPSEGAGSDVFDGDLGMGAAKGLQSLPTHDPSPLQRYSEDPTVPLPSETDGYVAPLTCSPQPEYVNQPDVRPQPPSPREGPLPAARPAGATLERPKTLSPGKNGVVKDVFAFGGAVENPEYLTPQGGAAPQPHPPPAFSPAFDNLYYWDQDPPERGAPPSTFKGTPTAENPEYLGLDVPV
Procedure, shortened: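 Surface plasmon resonance at 25 °C. HER2 ectodomain–human IgG Fc fusion was amine-coupled (EDC/NHS, 40 ng/mL in 10 mM NaOAc pH 5.0) to 3500 RU, with a blank reference surface. Peptides were flowed at variable concentrations at 20 µL/min, with 240 s association and 300 s dissociation. Signals were reference- and buffer-subtracted, and kon, koff and KD (koff/kon) were fitted to a pseudo-first-order model.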

[4] = Solubility in the PBS buffer at 1 mg/mL; Good solubility; assay type: physicochemical
[5] = target: T1, Receptor tyrosine-protein kinase erbB-2; test: Dissociation constant for peptide inhibitor binding to HER2 receptor
Procedure, shortened: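 Surface plasmon resonance at 25 °C. Recombinant HER2 ectodomain–human IgG Fc fusion was amine-coupled to the sensor chip to 3500 RU. A blank reference surface was subtracted. Peptides were injected at variable concentrations at 20 µL/min, with 240 s association and 300 s dissociation. Signals were buffer-subtracted and fitted to a pseudo-first-order model, and KD was taken as koff/kon.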

S [1]	k off [3] [s⁻¹]	k on [3] [M⁻¹ s⁻¹]	S [4]	SMILES	Inhibition [2] [%]	Kd [5] [µM]
Insoluble	0.000294	1960	–	CSCC[C@H](NC(=O)[C@H](Cc1ccc(O)cc1)NC(=O)[C@@H]1CSSC[C@H](NC(=O)[C@@H](N)Cc2ccc(O)cc2)C(=O)N[C@@H](CC(=O)O)C(=O)NCC(=O)N[C@@H](Cc2ccccc2)C(=O)N[C@@H](Cc2ccc(O)cc2)C(=O)N[C@@H](C)C(=O)N1)C(=O)N[C@@H](CC(=O)O)C(=O)N[C@H](C(N)=O)C(C)C	59.6	–
–	0.000603	1720	Soluble	CSCC[C@H](NC(=O)[C@@H](Cc1ccc(O)cc1)NC(=O)[C@@H]1CSSC[C@H](NC(=O)[C@H](N)Cc2ccccc2)C(=O)N[C@@H](CC(=O)O)C(=O)NCC(=O)N[C@@H](Cc2ccccc2)C(=O)N[C@@H](Cc2ccc(O)cc2)C(=O)N[C@@H](C)C(=O)N1)C(=O)N[C@@H](CC(=O)O)C(=O)N[C@H](C(N)=O)C(C)C	–	–
Insoluble	0.000453	1410	–	CSCC[C@H](NC(=O)[C@H](Cc1ccc(O)cc1)NC(=O)[C@@H]1CSSC[C@H](NC(=O)[C@@H](N)Cc2ccccc2)C(=O)N[C@@H](CC(=O)O)C(=O)NCC(=O)N[C@@H](Cc2ccccc2)C(=O)N[C@@H](Cc2ccc(O)cc2)C(=O)N[C@@H](C)C(=O)N1)C(=O)N[C@@H](CC(=O)O)C(=O)N[C@H](C(N)=O)C(C)C	35.5	–
–	0.00125	219	Soluble	CC(C)[C@H](NC(=O)[C@H](CC(=O)O)NC(=O)[C@H](CCCCN)NC(=O)[C@H](Cc1ccc(O)cc1)NC(=O)[C@@H]1CSSC[C@H](NC(=O)[C@@H](N)Cc2ccccc2)C(=O)N[C@@H](CC(=O)O)C(=O)NCC(=O)N[C@@H](Cc2ccccc2)C(=O)N[C@@H](Cc2ccc(O)cc2)C(=O)N[C@@H](C)C(=O)N1)C(=O)O (H-FCDGFYACYKDV-OH; disulfide 2-8)	8.4	–
Insoluble	0.000512	617	–	CSCC[C@H](NC(=O)[C@H](Cc1ccc(O)cc1)NC(=O)[C@@H]1CSSC[C@H](NC(=O)[C@@H](N)Cc2ccccc2)C(=O)N[C@@H](CC(=O)O)C(=O)NCC(=O)N[C@@H](Cc2ccccc2)C(=O)N[C@@H](Cc2ccc(O)cc2)C(=O)N[C@@H](C)C(=O)N1)C(=O)N[C@@H](CC(=O)O)C(=O)N[C@H](C(=O)N[C@@H](CCCCN)C(N)=O)C(C)C (H-FCDGFYACYMDVK-NH2; disulfide 2-8)	–	–
–	0.000701	922	Soluble	CSCC[C@H](NC(=O)[C@H](Cc1ccc(O)cc1)NC(=O)[C@@H]1CSSC[C@H](NC(=O)[C@@H](N)Cc2ccccc2)C(=O)NCC(=O)N[C@@H](CC(=O)O)C(=O)NCC(=O)N[C@@H](Cc2ccccc2)C(=O)N[C@@H](Cc2ccc(O)cc2)C(=O)N[C@@H](C)C(=O)N1)C(=O)N[C@@H](CC(=O)O)C(=O)N[C@H](C(=O)O)C(C)C (H-FCGDGFYACYMDV-OH; disulfide 2-9)	18.4	–
–	0.000808	1110	Soluble	CSCC[C@H](NC(=O)[C@H](Cc1ccc(O)cc1)NC(=O)[C@@H]1CSSC[C@H](NC(=O)[C@H](Cc2ccccc2)NC(=O)CN)C(=O)N[C@@H](CC(=O)O)C(=O)NCC(=O)N[C@@H](Cc2ccccc2)C(=O)N[C@@H](Cc2ccc(O)cc2)C(=O)N[C@@H](C)C(=O)N1)C(=O)N[C@@H](CC(=O)O)C(=O)N[C@H](C(=O)O)C(C)C (H-GFCDGFYACYMDV-OH; disulfide 3-9)	–	–
–	–	–	–	CSCC[C@H](NC(=O)[C@H](Cc1ccc(O)cc1)NC(=O)[C@@H]1CSSC[C@H](NC(=O)[C@@H](N)Cc2ccccc2)C(=O)N[C@@H](CC(=O)O)C(=O)NCC(=O)N[C@@H](Cc2ccccc2)C(=O)N[C@@H](Cc2ccc(O)cc2)C(=O)N[C@@H](C)C(=O)N1)C(=O)N[C@@H](CC(=O)O)C(=O)N[C@H](C(=O)O)C(C)C (stereo in doubt; 9) [listing 1 of 2 here]	–	3.56

SMILES	S [1]	k off [3] [s⁻¹]	k on [3] [M⁻¹ s⁻¹]	S [4]	Inhibition [2] [%]	Kd [5] [µM]
CSCC[C@H](NC(=O)[C@H](Cc1ccc(O)cc1)NC(=O)[C@@H]1CSSC[C@H](NC(=O)[C@@H](N)Cc2ccccc2)C(=O)N[C@@H](CC(=O)O)C(=O)NCC(=O)N[C@@H](Cc2ccccc2)C(=O)N[C@@H](Cc2ccc(O)cc2)C(=O)N[C@@H](C)C(=O)N1)C(=O)N[C@@H](CC(=O)O)C(=O)N[C@H](C(=O)O)C(C)C (stereo in doubt; 2) [listing 1 of 2 here]	Insoluble	–	–	–	22.3	–
CSCC[C@H](NC(=O)[C@H](Cc1ccc(O)cc1)NC(=O)[C@@H]1CSSC[C@H](NC(=O)[C@@H](N)Cc2ccccc2)C(=O)N[C@@H](CC(=O)O)C(=O)NCC(=O)N[C@@H](Cc2ccccc2)C(=O)N[C@@H](Cc2ccc(O)cc2)C(=O)N[C@@H](C)C(=O)N1)C(=O)N[C@@H](CC(=O)O)C(=O)N[C@H](C(=O)O)C(C)C (stereo in doubt; 2) [listing 2 of 2 here]	–	0.000643	990	–	–	–
CSCC[C@H](NC(=O)[C@H](Cc1ccc(O)cc1)NC(=O)[C@@H]1CSSC[C@H](NC(=O)[C@@H](N)Cc2ccccc2)C(=O)N[C@@H](CC(=O)O)C(=O)NCC(=O)N[C@@H](Cc2ccccc2)C(=O)N[C@@H](Cc2ccc(O)cc2)C(=O)N[C@@H](C)C(=O)N1)C(=O)N[C@@H](CC(=O)O)C(=O)N[C@H](C(=O)O)C(C)C (stereo in doubt; 9) [listing 2 of 2 here]	–	0.00106	298	–	–	–
